Reference: ChEMBL document CHEMBL2429727, “Syntheses, biological evaluation and SAR of ingenol mebutate analogues for treatment of actinic keratosis and non-melanoma skin cancer” (Bioorg Med Chem Lett, 2013)

Key:
[1] = Chemical stability of the compound in aqueous buffer assessed as drug recovery after 16 hrs at pH 7.4 by HPLC analysis; type: physicochemical; details: read-out: Drug recovery
Procedure, shortened: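 DMSO stock diluted with pre-heated (37 °C) aqueous buffer pH 7.4 to at most 30% v/v organic content, then shaken. Held in the HPLC autosampler at 37 °C, first injected within 5 min, then injected repeatedly over 16 h. Recovery taken from the fall in compound peak area, UV detection normally at 270 nm.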

Keratinocyte [2] = experiment: Induction of IL-8 release in human primary epidermal keratinocytes after 6 hrs by HTRF assay; type: functional, cell-based
[3] = Induction of oxidative burst in polymorphonuclear leukocytes (unknown origin) isolated from buffy coat after 40 mins by fluorescence assay; type: functional, cell-based
Procedure, shortened: (§1)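 PMN isolated and purified from fresh buffy coats, then incubated 40 min at ambient temperature with titrated compound (top concentration 10 µM) premixed with hydroethidine. Respiratory burst read as fluorescence in relative light units, emission 579 nm, excitation 485 nm. EC50 and Emax are expressed relative to the maximum effect of the ingenol mebutate reference.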

Keratinocyte [4] = experiment: Induction of IL-8 release in human primary epidermal keratinocytes after 6 hrs by HTRF assay relative to ingenol mebutate; type: functional
[5] = Induction of oxidative burst in polymorphonuclear leukocytes (unknown origin) isolated from buffy coat at 10 uM after 40 mins by fluorescence assay relative to ingenol mebutate; type: functional; procedure, shortened: as §1
Keratinocyte [6] = experiment: Induction of TNFalpha release in human primary epidermal keratinocytes after 6 hrs; type: functional, cell-based
Procedure, shortened: (§2)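 Human adult log-phase primary epidermal keratinocytes subcultured at 10,000 cells/well. Incubated with titrated compound for 6 h at 37 °C in humidified 95% air/5% CO2. Secreted cytokines quantified on 4-spot cytokine plates. EC50 is the concentration giving 50% of the maximum effect of the ingenol mebutate reference. Emax is maximal response relative to that reference.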

Keratinocyte [7] = experiment: Induction of TNFalpha release in human primary epidermal keratinocytes after 6 hrs relative to ingenol mebutate; type: functional; procedure, shortened: as §2
[8] = Induction of necrosis in human HeLa cells after 30 mins by resazurin assay; type: cell-based; details: read-out: LC50
Procedure, shortened: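 HeLa cells exposed to increasing ester concentrations up to 400 µM for 30 min at 37 °C. Remaining metabolic activity then read with a resazurin-based dye. LC50 is the concentration causing 50% loss of metabolic activity.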

[9] = molecular target: Protein kinase C delta type (Homo sapiens, UniProt Q05655); experiment: Activation of PKCdelta (unknown origin) using phosphatidylserine […]
Sequence of Protein kinase C delta type (Q05655 whole entry): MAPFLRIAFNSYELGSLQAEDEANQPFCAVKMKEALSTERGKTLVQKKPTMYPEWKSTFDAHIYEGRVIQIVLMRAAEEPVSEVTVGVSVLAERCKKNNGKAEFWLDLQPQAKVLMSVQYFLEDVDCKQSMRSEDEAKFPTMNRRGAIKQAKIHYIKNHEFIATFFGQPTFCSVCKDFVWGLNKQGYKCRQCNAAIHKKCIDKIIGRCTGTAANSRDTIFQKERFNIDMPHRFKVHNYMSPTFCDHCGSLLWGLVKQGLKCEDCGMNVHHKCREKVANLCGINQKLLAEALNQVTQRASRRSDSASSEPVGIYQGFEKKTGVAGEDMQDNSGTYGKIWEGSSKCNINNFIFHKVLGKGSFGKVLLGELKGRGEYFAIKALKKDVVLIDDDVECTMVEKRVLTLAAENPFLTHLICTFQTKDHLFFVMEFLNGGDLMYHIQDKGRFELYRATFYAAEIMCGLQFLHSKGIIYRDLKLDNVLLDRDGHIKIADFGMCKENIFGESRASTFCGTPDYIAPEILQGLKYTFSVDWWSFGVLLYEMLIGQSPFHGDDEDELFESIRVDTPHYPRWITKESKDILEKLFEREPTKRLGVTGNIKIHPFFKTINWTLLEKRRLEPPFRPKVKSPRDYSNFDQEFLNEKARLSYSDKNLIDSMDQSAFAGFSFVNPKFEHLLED
Procedure, shortened: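 PKCdelta assayed in vitro by phosphorylation of a PKC peptide substrate, with 0.05 mg/mL phosphatidylserine and no diacylglycerol so stimulation could be seen. Compounds serially diluted at semilogarithmic intervals, twelve points from 10 µM. Reaction started by adding ATP.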

SMILES	remaining at 16 h [1] [%]	EC50 (Keratinocyte [2]) [nM]	EC50 [3] [nM]	Emax (Keratinocyte [4]) [%]	Emax at 10 µM [5] [%]	EC50 (Keratinocyte [6]) [nM]	Emax (Keratinocyte [7]) [%]	CC50 at 0.5 h [8] [nM]	EC50 ([9]; read-out: EC50) [nM]	EC50 [9]
CC1=C[C@]23C(=O)[C@@H](C=C(CO)[C@@H](O)[C@]2(O)[C@H]1OC(=O)c1ccccc1)[C@H]1[C@@H](C[C@H]3C)C1(C)C	30	182	6	54	110	88	60	–	–	–
CC1=C[C@]23C(=O)[C@@H](C=C(CO)[C@@H](O)[C@@]24OC(=O)O[C@@H]14)[C@H]1[C@@H](C[C@H]3C)C1(C)C	–	171	181	109	124	253	112	400000	–	–
CC1=C[C@]23C(=O)[C@@H](C=C(CO)[C@@H](O)[C@]2(O)[C@H]1OC(=O)/C(C)=C\c1ccc(C)cc1)[C@H]1[C@@H](C[C@H]3C)C1(C)C	45	2.1	5.9	87	126	3.1	101	109000	–	–
CC(C)=CC(=O)O[C@H]1C(C)=C[C@]23C(=O)[C@@H](C=C(CO)[C@@H](O)[C@]12O)[C@H]1[C@@H](C[C@H]3C)C1(C)C	55	86	4.3	74	109	66	82	283000	–	–
CC1=C[C@]23C(=O)[C@@H](C=C(CO)[C@@H](O)[C@]2(O)[C@H]1OC(=O)C1CC1)[C@H]1[C@@H](C[C@H]3C)C1(C)C	30	256	26	83	112	243	81	–	–	–
C/C=C(/C)C(=O)O[C@H]1C(C)=C[C@]23C(=O)[C@@H](C=C(COC)[C@@H](O)[C@]12O)[C@H]1[C@@H](C[C@H]3C)C1(C)C	77	10000	10000	–	–	10000	–	400000	–	–
C=C(CC)C(=O)O[C@H]1C(C)=C[C@]23C(=O)[C@@H](C=C(CO)[C@@H](O)[C@]12O)[C@H]1[C@@H](C[C@H]3C)C1(C)C	30	21	5.2	100	102	29	101	129000	–	–
CC#CC(=O)O[C@H]1C(C)=C[C@]23C(=O)[C@@H](C=C(CO)[C@@H](O)[C@]12O)[C@H]1[C@@H](C[C@H]3C)C1(C)C	5	10000	17	–	112	10000	–	–	–	–
CC1=C[C@]23C(=O)[C@@H](C=C(CO)[C@@H](O)[C@]2(O)[C@H]1OCC(=O)OC(C)(C)C)[C@H]1[C@@H](C[C@H]3C)C1(C)C	95	10000	3300	–	111	10000	–	311000	–	–
CC1=C[C@]23C(=O)[C@@H](C=C(CO)[C@@H](O)[C@]2(O)[C@H]1OC(=O)C(C)C)[C@H]1[C@@H](C[C@H]3C)C1(C)C	30	120	19	63	104	112	72	–	–	–
C/C=C(/C)C(=O)O[C@H]1C(C)=C[C@@]23C(=O)[C@H]([C@H]4[C@@H](C[C@H]2C)C4(C)C)[C@H]2O[C@@]2(CO)[C@@H](O)[C@]13O	–	320	50	119	114	367	156	–	–	–
CCCCCCCCCCCCCCCC(=O)O[C@H]1C(C)=C[C@]23C(=O)[C@@H](C=C(CO)[C@@H](O)[C@]12O)[C@H]1[C@@H](C[C@H]3C)C1(C)C	–	7.3	28	109	106	8.4	115	400000	4.7	–
CC1=C[C@]23C(=O)[C@@H](C=C(CO)[C@@H](O)[C@]2(O)[C@H]1OC(=O)C12C[C@@H]4C[C@@H](C[C@H]1C4)C2)[C@H]1[C@@H](C[C@H]3C)C1(C)C	70	27	8.3	65	136	36	55	77000	–	–
CC1=C[C@]23C(=O)[C@@H](C=C(CO)[C@@H](O)[C@]2(O)[C@H]1OC(=O)C1CCCCC1)[C@H]1[C@@H](C[C@H]3C)C1(C)C	35	10000	6	43	104	10000	47	112000	–	–
CCCC(=O)O[C@H]1C(C)=C[C@]23C(=O)[C@@H](C=C(CO)[C@@H](O)[C@]12O)[C@H]1[C@@H](C[C@H]3C)C1(C)C	18	313	25	115	88	318	87	–	–	–
CC1=C[C@]23C(=O)[C@@H](C=C(CO)[C@@H](O)[C@]2(O)[C@H]1OC(=O)C1=CCCCC1)[C@H]1[C@@H](C[C@H]3C)C1(C)C	60	10000	6.7	45	99	10000	42	–	–	–
CO/N=C(/C(=O)O[C@H]1C(C)=C[C@]23C(=O)[C@@H](C=C(CO)[C@@H](O)[C@]12O)[C@H]1[C@@H](C[C@H]3C)C1(C)C)c1ccccc1	55	10000	28	45	117	10000	47	–	–	–
C/C=C/C(=O)O[C@H]1C(C)=C[C@]23C(=O)[C@@H](C=C(CO)[C@@H](O)[C@]12O)[C@H]1[C@@H](C[C@H]3C)C1(C)C	0	821	9.1	93	110	802	91	–	–	–
C/C=C(/C)C(=O)O[C@H]1C(C)=C[C@]23C(=O)[C@@H](C=C(CO)[C@@H](OC)[C@]12O)[C@H]1[C@@H](C[C@H]3C)C1(C)C	> 95	738	281	–	119	748	131	–	–	–
CC1=C[C@]23C(=O)[C@@H](C=C(CO)[C@@H](O)[C@]2(O)[C@H]1OC(=O)C1CCC1)[C@H]1[C@@H](C[C@H]3C)C1(C)C	10	882	10	55	111	450	60	–	–	–
CC1=C[C@]23C(=O)[C@@H](C=C(CO)[C@@H](O)[C@]2(O)[C@H]1OC(=O)C1CCCC1)[C@H]1[C@@H](C[C@H]3C)C1(C)C	30	69	6.5	54	107	65	58	–	–	–
CC1=C[C@]23C(=O)[C@@H](C=C(CO)[C@@H](O)[C@]2(O)[C@H]1O)[C@H]1[C@@H](C[C@H]3C)C1(C)C [INGENOL]	> 95	10000	10000	–	–	10000	–	> 400000	–	–
C=C(C)C(=O)O[C@H]1C(C)=C[C@]23C(=O)[C@@H](C=C(CO)[C@@H](O)[C@]12O)[C@H]1[C@@H](C[C@H]3C)C1(C)C	20	246	6.1	74	114	213	77	406000	–	–
CC1=C[C@]23C(=O)[C@@H](C=C(CO)[C@@H](O)[C@@]24OC(=O)CO[C@@H]14)[C@H]1[C@@H](C[C@H]3C)C1(C)C	25	10000	10000	–	–	10000	–	–	–	–
C/C=C(/C)C(=O)O[C@H]1C(C)=C[C@@]23C(=O)[C@H]([C@H]4[C@@H](C[C@H]2C)C4(C)C)[C@H](F)C(CO)=C[C@]13O	> 95	1130	1240	57	–	1210	67	–	–	Not Active
